Active and inactive are the calls of the source. The rule behind the calls is not given here.
Organism: Bos taurus
Test: Activity at calf intestinal adenosine deaminase type 1 by spectrophotometric assay
Details: not given

| Structure (SMILES) | Km | Vmax |
| --- | --- | --- |
| C[C@H](O)[C@H]1O[C@@H](n2cnc3c(N)ncnc32)[C@H](O)[C@@H]1O | 21 µM | 61 µmol/min/mg |
| C[C@H](O)[C@@H]1O[C@H](n2cnc3c(N)ncnc32)[C@@H](O)[C@@H]1O | inactive | inactive |
| C[C@@H](O)[C@@H]1O[C@@H](n2cnc3c(N)ncnc32)[C@H](O)[C@@H]1O | inactive | inactive |
| Nc1ncnc2c1ncn2[C@H]1O[C@@H]([C@H](O)CO)[C@@H](O)[C@@H]1O | inactive | inactive |
| Nc1ncnc2c1ncn2[C@@H]1O[C@H]([C@@H](O)CO)[C@H](O)[C@H]1O | 260 µM | 0.178 µmol/min/mg |
| C[C@@H](O)[C@H]1O[C@@H](n2cnc3c(N)ncnc32)[C@H](O)[C@@H]1O | 78 µM | 0.792 µmol/min/mg |
| C[C@@H](O)[C@H]1O[C@H](n2cnc3c(N)ncnc32)[C@@H](O)[C@@H]1O | inactive | inactive |
| Nc1ncnc2c1ncn2[C@@H]1O[C@@H]([C@@H](O)CO)[C@@H](O)[C@H]1O | 280 µM | 0.092 µmol/min/mg |
| Nc1ncnc2c1ncn2[C@@H]1O[C@H](CO)[C@@H](O)[C@H]1O |  | 220 µmol/min/mg |

More lines, now with the values ahead:

| Km | Vmax | Structure (SMILES) |
| --- | --- | --- |
| 320 µM | 25 µmol/min/mg | C[C@H](O)[C@H]1O[C@@H](n2cnc3c(N)ncnc32)[C@H](O)[C@H]1O |
| 670 µM | 0.326 µmol/min/mg | C[C@H](O)[C@@H]1O[C@@H](n2cnc3c(N)ncnc32)[C@H](O)[C@@H]1O |
| inactive | inactive | C[C@H](O)[C@H]1O[C@H](n2cnc3c(N)ncnc32)[C@@H](O)[C@@H]1O |
| 230 µM | 0.105 µmol/min/mg | C[C@@H](O)[C@@H]1O[C@@H](n2cnc3c(N)ncnc32)[C@H](O)[C@H]1O |
| inactive | inactive | C[C@@H](O)[C@@H]1O[C@H](n2cnc3c(N)ncnc32)[C@@H](O)[C@@H]1O |

System: not listed separately
Test: Inhibition of calf intestinal adenosine deaminase type 1 by spectrophotometric assay
Design: species or system Bos taurus
Details: not given
In short: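 Commercial calf intestinal adenosine deaminase (type I) was assayed with adenosine as substrate plus the analogue, both in 0.05 M phosphate buffer, pH 7.0, at 25 °C. Mode of inhibition and Ki were derived from the kinetics.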

| Ki | Structure (SMILES) |
| --- | --- |
| Not Active | Nc1ncnc2c1ncn2[C@H]1O[C@@H]([C@H](O)CO)[C@@H](O)[C@@H]1O |

Same assay, conditions: read-out: Ki

| Ki [µM] | Structure (SMILES) |
| --- | --- |
| 120 | Nc1ncnc2c1ncn2[C@H]1O[C@H]([C@@H](O)CO)[C@H](O)[C@@H]1O |
| 180 | Nc1ncnc2c1ncn2[C@@H]1O[C@H]([C@@H](O)CO)[C@H](O)[C@H]1O |
| 240 | Nc1ncnc2c1ncn2[C@H]1O[C@H]([C@H](O)CO)[C@H](O)[C@@H]1O |
| 120 | Nc1ncnc2c1ncn2[C@@H]1O[C@@H]([C@@H](O)CO)[C@@H](O)[C@H]1O |
| 670 | Nc1ncnc2c1ncn2[C@@H]1O[C@H]([C@H](O)CO)[C@H](O)[C@@H]1O |

— ChEMBL document CHEMBL3244227, “Hexofuranosyladenine nucleosides as substrates and inhibitors of calf intestinal adenosine deaminase” (J Med Chem, 1979)
